# Results reported in ChEMBL document CHEMBL1800056, “Discovery of 2-(6-{[(6-fluoroquinolin-2-yl)methyl]amino}bicyclo[3.1.0]hex-3-yl)-N-hydroxypyrimidine-5-carboxamide (CHR-3996), a class I selective orally active histone deacetylase inhibitor” (J Med Chem, 2010).
# How the values were obtained:
# [1] = Ratio of GI50 for human HCT116 cells to IC50 for HDAC in human HeLa cell nuclear extracts
# Outline: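 Cell/enzyme ratio = HCT116 GI50 divided by HDAC IC50. Enzyme: HeLa nuclear extract (10 μg protein), 5 min preincubation, then Fluor de Lys substrate 62.5 μM, 15 min at room temperature. Stopped with developer containing trichostatin A; fluorescence ex 355/em 455 nm; eight concentrations in duplicate. Cells: HCT116, 72 h exposure (0.6-10000 nM), WST-1 read at 450 nm, n = 6.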
# [2] = target: Histone deacetylase; assay: Inhibition of HDAC in human HeLa cells nuclear extract using fluor de Lys as substrate preincubated for 5 mins by fluorometric analysis; type: cell-based
# [3] = tested on: HCT-116; assay: Antiproliferative activity against human HCT116 cells after 72 hrs by WST-1 assay; type: functional
# Outline: (§1)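 Cells seeded at (1-5) × 10³/well in serum-containing medium for 24 h at 37 °C, 5% CO₂. Inhibitor added at 0.6-10000 nM for 72 h, with WST-1 pulse over the final 4 h. Formazan read at 450 nm (reference 650 nm). Expressed as % inhibition of vehicle response; GI50 is the concentration inhibiting 50% of vehicle response; n = 6 replicates.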
# [4] = target: Cytochrome P450 2D6 (Homo sapiens, UniProt P10635); assay: Inhibition of CYP2D6; type: ADME
# Chain of Cytochrome P450 2D6 (P10635 whole entry): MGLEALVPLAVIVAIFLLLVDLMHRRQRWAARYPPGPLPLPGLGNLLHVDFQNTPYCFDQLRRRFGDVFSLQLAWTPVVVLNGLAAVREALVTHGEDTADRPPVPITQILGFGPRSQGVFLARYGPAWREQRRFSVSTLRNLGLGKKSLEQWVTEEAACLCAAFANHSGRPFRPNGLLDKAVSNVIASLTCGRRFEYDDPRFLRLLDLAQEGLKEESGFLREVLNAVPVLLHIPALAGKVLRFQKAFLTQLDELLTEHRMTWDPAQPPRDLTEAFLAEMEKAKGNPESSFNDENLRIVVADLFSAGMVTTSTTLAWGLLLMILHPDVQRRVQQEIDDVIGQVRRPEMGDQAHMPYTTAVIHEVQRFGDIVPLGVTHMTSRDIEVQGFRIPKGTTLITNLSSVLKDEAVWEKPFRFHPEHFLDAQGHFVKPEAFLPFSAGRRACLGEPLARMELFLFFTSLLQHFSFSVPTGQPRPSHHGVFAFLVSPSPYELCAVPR
# [5] = Clearance in human liver microsomes assessed as compound remaining after 30 mins; type: ADME, Microsome; details: read-out: Activity
# [6] = Aqueous solubility of the compound in PBS at pH 7.4; type: physicochemical
# [7] = Clearance in mouse liver microsomes assessed as compound remaining after 30 mins; type: ADME, Microsome; details: read-out: Activity
# [8] = target: Cytochrome P450 3A4 (Homo sapiens, UniProt P08684); assay: Inhibition of CYP3A4; type: ADME
# Chain of Cytochrome P450 3A4 (P08684 whole entry): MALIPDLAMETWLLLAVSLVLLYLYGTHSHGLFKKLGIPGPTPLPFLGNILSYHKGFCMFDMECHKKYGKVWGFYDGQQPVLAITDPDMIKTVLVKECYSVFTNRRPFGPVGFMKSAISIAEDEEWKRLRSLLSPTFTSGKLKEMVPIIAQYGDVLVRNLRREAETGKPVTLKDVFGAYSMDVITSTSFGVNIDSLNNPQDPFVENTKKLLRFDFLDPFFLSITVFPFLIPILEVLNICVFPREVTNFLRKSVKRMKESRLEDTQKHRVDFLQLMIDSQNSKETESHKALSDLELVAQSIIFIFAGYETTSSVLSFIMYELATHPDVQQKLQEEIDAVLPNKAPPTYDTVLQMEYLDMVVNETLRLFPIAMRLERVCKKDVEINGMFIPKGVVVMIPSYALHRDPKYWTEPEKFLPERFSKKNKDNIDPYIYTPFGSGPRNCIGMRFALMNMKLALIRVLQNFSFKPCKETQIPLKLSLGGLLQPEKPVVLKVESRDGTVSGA
# [9] = target: Cytochrome P450 2C19 (Homo sapiens, UniProt P33261); assay: Inhibition of CYP2C19; type: ADME
# Chain of Cytochrome P450 2C19 (P33261 whole entry): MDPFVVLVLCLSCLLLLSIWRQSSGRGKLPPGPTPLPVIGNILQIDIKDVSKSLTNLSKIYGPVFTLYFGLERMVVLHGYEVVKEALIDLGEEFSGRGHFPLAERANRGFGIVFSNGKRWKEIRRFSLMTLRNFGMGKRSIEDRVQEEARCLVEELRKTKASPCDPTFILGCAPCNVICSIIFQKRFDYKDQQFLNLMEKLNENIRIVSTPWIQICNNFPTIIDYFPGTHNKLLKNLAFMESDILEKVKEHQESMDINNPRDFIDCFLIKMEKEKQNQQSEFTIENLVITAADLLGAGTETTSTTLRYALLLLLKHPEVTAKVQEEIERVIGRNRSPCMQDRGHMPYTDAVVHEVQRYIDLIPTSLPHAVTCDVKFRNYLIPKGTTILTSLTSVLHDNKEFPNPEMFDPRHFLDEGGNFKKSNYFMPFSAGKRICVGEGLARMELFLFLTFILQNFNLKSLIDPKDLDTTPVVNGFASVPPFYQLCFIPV
# [10] = Aqueous solubility of the compound in PBS at pH 5.5; type: physicochemical
# [11] = AUC (0 to t) in plasma of CD1 mouse at 3 mg/kg, po; type: ADME, organism-based; parameters: dose 3 mg/kg, route oral
# Outline: (§2)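 Oral cassette PK in CD1 mice: four compounds per cassette, each at 3 mg/kg po. AUC0-t (ng h/mL) measured in plasma and spleen; spleen/plasma AUC ratio reported.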
# [12] = AUC (0 to t) in spleen of CD1 mouse at 3 mg/kg, po; type: ADME, organism-based; parameters: dose 3 mg/kg, route oral; outline: as §2
# [13] = tested on: Spleen; assay: Ratio of AUC (0 to t) in spleen to plasma of CD1 mouse at 3 mg/kg, po; details: in vivo
# [14] = tested on: MIA PaCa-2; assay: Antiproliferative activity against human MIAPaCa2 cells after 72 hrs by WST-1 assay; type: functional; outline: as §1
# [15] = Antiproliferative activity against human […] cells after 72 hrs by WST-1 assay; type: functional; outline: as §1
# [16] = tested on: MOLT-4; assay: Antiproliferative activity against human MOLT4 cells after 72 hrs by WST-1 assay; type: functional; outline: as §1
# [17] = tested on: HCT-116; assay: Cell cycle arrest in human HCT116 cells assessed as accumulation at G2/M phase at 300 nM after 15 hrs by propidium iodide staining based flow cytometric analysis; type: functional
# [18] = tested on: COR-L23; assay: Antiproliferative activity against human COR-L23 cells after 72 hrs by WST-1 assay; type: functional; outline: as §1
# [19] = tested on: LoVo; assay: Antiproliferative activity against human LoVo cells after 72 hrs by WST-1 assay; type: functional; outline: as §1
# [20] = tested on: U-937; assay: Antiproliferative activity against human U937 cells after 72 hrs by WST-1 assay; type: functional; outline: as §1
# [21] = tested on: HCT-116; assay: Cell cycle arrest in human HCT116 cells assessed as accumulation at sub-G1 phase at 300 nM after 15 hrs by propidium iodide staining based flow cytometric analysis; type: functional
# [22] = tested on: MG-63; assay: Antiproliferative activity against human MG63 cells after 72 hrs by WST-1 assay; type: functional; outline: as §1
# [23] = tested on: A549; assay: Antiproliferative activity against human A549 cells after 72 hrs by WST-1 assay; type: functional; outline: as §1
# [24] = tested on: HCT-116; assay: Cell cycle arrest in human HCT116 cells assessed as accumulation at G1 phase at 300 nM after 15 hrs by propidium iodide staining based flow cytometric analysis; type: functional
# [25] = tested on: HCT-116; assay: Cell cycle arrest in human HCT116 cells assessed as accumulation at S phase at 300 nM after 15 hrs by propidium iodide staining based flow cytometric analysis; type: functional
# [26] = tested on: HepG2; assay: Antiproliferative activity against human HepG2 cells after 72 hrs by WST-1 assay; type: functional; outline: as §1
# [27] = tested on: COR-L23; assay: Antiproliferative activity against doxorubicin-resistant human COR-L23 cells after 72 hrs by WST-1 assay; type: functional; outline: as §1
# [28] = tested on: A2780; assay: Antiproliferative activity against human A2780 cells after 72 hrs by WST-1 assay; type: functional; outline: as §1
SMILES,Ratio [1],IC50 [2],"GI50 ([3]; Homo sapiens, HCT-116, 72 h)",other results
O=C(NO)c1cnc(N2C[C@@H]3[C@H](C2)[C@H]3NCc2ccc(C(F)(F)F)cc2)nc1,21,0.034 µM,0.7 µM,–
O=C(NO)c1cnc(N2C[C@@H]3[C@H](C2)[C@H]3NS(=O)(=O)c2ccc3ccccc3c2)nc1,73,0.0065 µM,0.44 µM,IC50 [4]: 10 µM; remaining at 0.5 h [5]: 43%; solubility [6]: 34 µg/mL; remaining at 0.5 h [7]: 66%; IC50 [8]: 10 µM; IC50 [9]: 10 µM; solubility [10]: 74 µg/mL
O=C(NO)c1cnc(N2C[C@@H]3[C@H](C2)[C@H]3NC(=O)c2ccccc2)nc1,89,0.057 µM,5.1 µM,–
O=C(NO)c1cnc(N2C[C@@H]3[C@H](C2)[C@H]3NCc2ccc(OC(F)(F)F)cc2)nc1,8,0.015 µM,0.12 µM,AUC(0-t) [11]: 83 ng·h/mL; AUC(0-t) [12]: 251 ng·h/mL; Ratio [13]: 3
CN([C@H]1[C@@H]2CN(c3ncc(C(=O)NO)cn3)C[C@@H]21)S(=O)(=O)c1ccc2ccccc2c1,44,0.023 µM,1 µM,–
O=C(NO)c1cnc(N2C[C@@H]3[C@H](C2)[C@H]3NCCc2ccccc2)nc1,8,0.034 µM,0.28 µM,–
O=C(NO)c1cnc(N2C[C@@H]3[C@H](C2)[C@H]3NCc2cc(F)cc(F)c2)nc1,13,0.016 µM,0.2 µM,–
O=C(NO)c1cnc(N2C[C@@H]3[C@H](C2)[C@H]3NC(=O)c2ccc3ccccc3c2)nc1,32,0.013 µM,0.41 µM,–
CCCCc1ccc(CN[C@H]2[C@@H]3CN(c4ncc(C(=O)NO)cn4)C[C@@H]32)cc1,18,0.022 µM,0.41 µM,–
O=C(NO)c1cnc(N2C[C@@H]3[C@H](C2)[C@H]3NCc2ccc(Oc3ccccc3)cc2)nc1,7.5,0.016 µM,0.12 µM,AUC(0-t) [11]: 52 ng·h/mL; AUC(0-t) [12]: 219 ng·h/mL; Ratio [13]: 4.2
O=C(NO)c1cnc(N2CC3C(CNCc4ccc5ccccc5c4)C3C2)nc1 (centres undefined),12,0.032 µM,0.37 µM,–
O=C(NO)c1cnc(N2C[C@@H]3[C@H](C2)[C@H]3NCc2ccc(F)cc2)nc1,14,0.027 µM,0.38 µM,–
O=C(NO)c1cnc(N2C[C@@H]3[C@H](C2)[C@H]3NCc2ccc(-c3ccccc3)cc2)nc1,4,0.014 µM,0.056 µM,–
N#Cc1ccc(CN[C@H]2[C@@H]3CN(c4ncc(C(=O)NO)cn4)C[C@@H]32)cc1,9,0.03 µM,0.27 µM,–
O=C(NO)c1cnc(N2C[C@@H]3[C@H](C2)[C@H]3NCc2ccc(Br)cc2)nc1,18,0.014 µM,0.25 µM,–
O=C(NO)c1cnc(N2C[C@@H]3[C@H](C2)[C@H]3NC(=O)c2cccs2)nc1,90,0.04 µM,3.6 µM,–
O=C(CCCCCCC(=O)Nc1ccccc1)NO [VORINOSTAT],–,–,–,GI50 [14]: 3.5 µM; GI50 [15]: 2.1 µM; GI50 [16]: 0.67 µM; Activity [17]: 32%; GI50 [18]: 1.1 µM; GI50 [19]: 1.7 µM; GI50 [20]: 0.45 µM; Activity [21]: 19%; GI50 [22]: > 10 µM; GI50 [23]: 5.7 µM; Activity [24]: 35%; Activity [25]: 14%; GI50 [3]: 0.74 µM; GI50 [26]: 4.6 µM; GI50 [27]: 3.3 µM; GI50 [28]: 3.15 µM
O=C(NO)c1cnc(N2C[C@@H]3[C@H](C2)[C@H]3NCc2ccccc2)nc1,12,0.01 µM,0.12 µM,–
O=C(NO)c1cnc(N2C[C@@H]3[C@H](C2)[C@H]3NCc2ccc3ccccc3c2)nc1,13,0.0124 µM,0.16 µM,IC50 [4]: > 50 µM; AUC(0-t) [11]: 50 ng·h/mL; remaining at 0.5 h [5]: 40%; solubility [6]: 12 µg/mL; remaining at 0.5 h [7]: 100%; IC50 [8]: > 50 µM; AUC(0-t) [12]: 145 ng·h/mL; IC50 [9]: > 50 µM; Ratio [13]: 2.9; solubility [10]: 208 µg/mL
O=C(NO)c1cnc(N2C[C@@H]3[C@H](C2)[C@H]3NCc2cc(C(F)(F)F)cc(C(F)(F)F)c2)nc1,12.5,0.016 µM,0.2 µM,–
O=C(NO)c1cnc(N2C[C@@H]3[C@H](C2)[C@H]3NCC2CCCCC2)nc1,4,0.044 µM,0.16 µM,–
O=C(NO)c1cnc(N2C[C@@H]3[C@H](C2)[C@H]3NCc2ccc3ccccc3n2)nc1,–,0.009 µM,–,AUC(0-t) [11]: 42 ng·h/mL; AUC(0-t) [12]: 294 ng·h/mL; Ratio [13]: 7
COc1ccc(CN[C@H]2[C@@H]3CN(c4ncc(C(=O)NO)cn4)C[C@@H]32)cc1,9.5,0.02 µM,0.19 µM,–
O=C(NO)c1cnc(N2C[C@@H]3[C@H](C2)[C@H]3NS(=O)(=O)c2cccs2)nc1,>370,0.027 µM,> 10 µM,–
